# Source: PubChem
# Rows were chosen to be rich in hits. Some 0.95% of all compounds tested hit in one or more screens of this group.
# HKDC1 inh = HKDC1 hexokinase inhibitors, primary screen, biochemical, fluorescence, uHTS. inhibition, % at 20 µM. actives 0.16% (n = 340,000). Q2TB90. recombinant HKDC1, G6PDH/diaphorase resazurin coupled fluorescence;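 active = inhibition above about 35% when tested at 20 µM, limit read from the data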;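 note: plate controls were DMSO wells with enzyme for no effect and DMSO wells lacking enzyme for full effect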
#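 test system = in-house recombinant HK5 (HKDC1) enzyme | amount = HKDC1 at 5 µg/mL | control set = DMSO-enzyme wells negative, buffer-substituted wells positive | compound = one dose of 20 µM, 1% DMSO | schedule = reaction time 90 min, room temperature, protected from light | technique = resorufin fluorescence at 613 nm | reagent = glucose with 1 mM ATP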
# UBC9 SUMO inh = inhibitors of in vitro SUMOylation cascade, primary screen, biochemical, HTRF, uHTS | SUMO-conjugating enzyme UBC9 (Homo sapiens), P63279 | HTRF SUMOylation assay, SAE1/SAE2 + UBC9 | inhibition, % at 35 µM | actives 0.36% (n = 290,000); in the data active = inhibition above about 50%, passing the limit was not always enough
# G6PDH CS = L. mesenteroides G6PDH inhibitors, counter-screen for G6PDH-coupled screening assays, biochemical, Leuconostoc mesenteroides enzyme. Purified L. mesenteroides G6PDH, diaphorase/resazurin coupled fluorescence, 45 min. inhibition, % at 5 µM. actives 0.12% (n = 200,000). AID 1020, 2008; in the data active = inhibition above about 50%
# p97 ATPase inh = inhibitors of human p97 ATPase, primary screen, biochemical; inhibition, % at 8 µM; Transitional endoplasmic reticulum ATPase (Homo sapiens), P55072; recombinant p97 ATPase, Kinase-Glo ATP luminescence, 3 h; actives 0.42% (n = 220,000); in the data active = inhibition above about 15%;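 note: 0% = DMSO vehicle and 100% = wells lacking enzyme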
# Target sequence (P55072 whole entry, looked up): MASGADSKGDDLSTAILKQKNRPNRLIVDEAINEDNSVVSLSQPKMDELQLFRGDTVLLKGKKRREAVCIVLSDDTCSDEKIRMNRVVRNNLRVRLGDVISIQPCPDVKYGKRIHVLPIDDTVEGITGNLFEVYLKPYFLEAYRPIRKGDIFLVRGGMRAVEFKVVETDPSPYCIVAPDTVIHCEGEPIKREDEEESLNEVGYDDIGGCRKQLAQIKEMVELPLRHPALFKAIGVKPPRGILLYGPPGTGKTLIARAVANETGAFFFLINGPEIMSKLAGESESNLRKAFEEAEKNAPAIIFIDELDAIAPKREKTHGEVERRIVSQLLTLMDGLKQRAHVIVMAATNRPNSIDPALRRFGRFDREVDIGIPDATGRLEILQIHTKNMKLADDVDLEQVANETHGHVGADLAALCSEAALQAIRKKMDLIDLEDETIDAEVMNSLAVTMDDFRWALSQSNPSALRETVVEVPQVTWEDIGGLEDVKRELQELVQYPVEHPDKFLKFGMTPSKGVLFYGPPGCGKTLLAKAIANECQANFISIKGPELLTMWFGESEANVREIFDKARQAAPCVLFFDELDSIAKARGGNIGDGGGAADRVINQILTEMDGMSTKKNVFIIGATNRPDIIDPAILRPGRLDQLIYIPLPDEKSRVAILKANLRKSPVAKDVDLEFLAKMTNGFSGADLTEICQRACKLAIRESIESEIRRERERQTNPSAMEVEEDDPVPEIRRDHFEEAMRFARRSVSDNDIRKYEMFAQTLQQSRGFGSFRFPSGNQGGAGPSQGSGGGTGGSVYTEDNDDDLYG
# Diaphorase inh = diaphorase inhibitors and chemical oxidizers, primary screen, counter-screen for diaphorase-coupled primary assays, biochemical, uHTS, resorufin fluorescence. AID 1217, 2008. diaphorase resazurin-to-resorufin fluorescence, NADH, 16 min; bacterial (C. kluyveri) enzyme, not human. inhibition, % at 20 µM. actives 0.69% (n = 190,000);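 active = primary screen inhibition at 20 µM above a set limit, cut at about 50% in these data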;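 note: plate controls were DMSO with full reaction for no effect and wells lacking NADH for full effect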
#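 Test system: Clostridium kluyveri diaphorase enzyme / Quantity: diaphorase at 0.14 U/mL in enzyme working solution / Incubation: 16-min room-temperature incubation before reading / Benchmarks: NADH-free wells as positive control, DMSO-only neutral wells / Signal: resorufin fluorescence 544/590 nm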
# p97 inh conf = p97 ATPase inhibitors, retest, confirmation, biochemical; shares compounds with p97 ATPase inh; recombinant p97 ATPase, Kinase-Glo ATP luminescence; inhibition, % at 8 µM; actives 44% (n = 760); AID 1517, 2009;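 active = percent inhibition of p97 ATPase above a set limit, the primary screen's mean plus 3 SD, cut at about 15% in these data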;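 note: 0% = DMSO wells and 100% = wells lacking p97 protein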
# HKDC1 act conf = HKDC1 hexokinase activators, confirmation, biochemical, single concentration; shares compounds with HKDC1 inh; recombinant HKDC1, G6PDH/diaphorase resazurin fluorescence; hits give low values; inhibition, % at 20 µM; actives 14% (n = 740); AID 504708, 2011;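 active = inhibition at or below a set negative limit, negative inhibition meaning the enzyme was activated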
# * hit, by the source's call; . = no result shown.
SMILES,HKDC1 inh,UBC9 SUMO inh,G6PDH CS,p97 ATPase inh,Diaphorase inh,others
CC1CCC(C)(NS(=O)(=O)OCC(Cl)(Cl)Cl)CC1 (stereo not given),37.8*,3.7,.,.,.,HKDC1 act conf=-30.3
CN(C)[C@@H]1C(=O)C(C(N)=O)=C(O)[C@@]2(O)C(=O)C3=C(O)c4c(O)cccc4[C@@](C)(O)[C@H]3[C@H](O)[C@@H]12,23.8,46.9,40.6,18.6*,46.5,p97 inh conf=39.7*
CCN(CC)CCNC(=O)c1c(O)c2ccccc2n(Cc2ccccc2)c1=O,-4.1,-12.0,5.4,-3.3,-2.5,
Cc1ccccc1N1C(=O)NC(=O)/C(=C\c2ccc3c(c2)CCCN3Cc2ccccc2)C1=O,35.1*,-5.5,21.0,1.7,10.8,HKDC1 act conf=13.3
COC1C(C)OC(OC2CC(C)(O)Cc3cc4c(c(O)c32)C(=O)c2c(O)cc3c(c2C4=O)OC2OC3(C)C(O)C(N(C)C)C2O)C(OC)C1(C)OC (stereo not given),14.2,.,.,.,.,
CCCCn1c(NC(=O)c2ccco2)c(C(=O)OCC)c2nc3ccccc3nc21,14.3,102.6,47.1,33.3*,66.1*,p97 inh conf=34.8*
CCC1([N+](=O)[O-])COP(=O)(NCc2cccnc2)OC1 (stereo not given),-2.5,.,.,.,.,
Cc1ccc(N2C(=O)NC(=O)/C(=C\c3cc(C)n(-c4sc5c(c4C#N)CCCC5)c3C)C2=O)cc1,66.1*,15.6,-25.5,7.2,14.5,HKDC1 act conf=77.3
CCn1nc(/C=C/c2ccccc2)nc2c(=O)n(C)c(=O)nc1-2,3.2,98.6*,61.0*,34.2*,-50.0,p97 inh conf=37.0*
O=c1nc(/C=C/c2ccc(Cl)cc2Cl)cc(C(F)(F)F)[nH]1,35.1*,9.6,.,.,.,HKDC1 act conf=6.1
CCOC(=O)c1c(-n2c(C)cc(C=C3C(=O)NC(=S)NC3=O)c2C)sc2c1CCCC2,58.6*,4.9,-21.1,0.9,34.1,HKDC1 act conf=61.0
Cc1cc(O)c2c(c1)C(=O)C13C(=C2O)C(=O)[C@H]2[C@@H](O)[C@@H]1[C@H]1[C@H](O)[C@@H]3C(=O)C3=C(O)c4c(O)cc(C)cc4C(=O)C312 (stereo not given in full),67.4*,.,.,.,.,
CSc1nc(N2CCN(C)CC2)c2ccccc2n1,1.6,9.3,6.7,4.2,56.8*,
O=C1NC(=S)N(Cc2ccco2)C(=O)/C1=C\c1cccs1,.,94.2*,16.9,40.8*,90.1*,
c1ccc2c(c1)-c1cccc3cccc-2c13,4.7,.,.,.,.,
Nc1c(Br)cc2c3c(cccc13)-c1ccccc1-2,70.5*,.,.,.,.,HKDC1 act conf=51.2
CCN(CC)CCCNC(=O)c1c(O)c2ccccc2n(Cc2ccccc2)c1=O,83.3*,-4.1,5.1,6.6,-3.3,HKDC1 act conf=-37.1*
COc1ccc(-n2c(/C=C/c3ccc(O)c(OC)c3)nc3ccccc3c2=O)cc1,4.1,5.4,.,.,.,
CCOc1cc(C=C2C(=O)NC(=S)NC2=O)ccc1O,1.7,.,.,.,.,
COC(=O)C1=C(c2ccc(F)cc2OCc2ccccc2)C[C@@H]2CC[C@H]1N2C(=O)NCCN1CCOCC1,-1.3,.,.,.,.,
CC(C)CCn1c(N)c(C(=O)OCC2CCCO2)c2nc3ccccc3nc21 (stereo not given),3.1,19.8,9.8,-3.6,16.0,
CC(C)[C@H]1C(=O)N2CCC[C@H]2[C@]2(O)O[C@](NC(=O)[C@@H]3C=C4c5cccc6[nH]cc(c56)C[C@H]4N(C)C3)(C(C)C)C(=O)N12,12.1,63.7,44.1,1.3,35.4,
CN1C[C@H](CO)C=C2c3cccc4[nH]cc(c34)C[C@H]21,11.7,65.3*,9.0,1.7,10.0,
CC=C(CC)C1(CCC)C(=O)NC(=S)NC1=O,-4.5,.,.,.,.,
COc1cc(O)cc2c1cc([N+](=O)[O-])c1c(C(=O)O)cc3c(c12)OCO3,35.8*,.,.,.,.,HKDC1 act conf=33.1
SMILES,HKDC1 inh,UBC9 SUMO inh,G6PDH CS,p97 ATPase inh,Diaphorase inh,others
OC(c1ccccc1)(c1ccc(Cl)cc1)C1CN2CCC1CC2 (stereo not given),-3.5,-4.3,.,16.2*,.,p97 inh conf=9.6
CC(Cc1ccccc1)N(C)CC1C(=O)C2CCC1C2 (stereo not given),-0.3,.,.,.,.,
CCOc1cc2c(cc1OCC)-n1cccc1C(c1cc(OC)ccc1F)NC2 (stereo not given),-1.4,1.9,.,.,.,
CCCC1(CCO)C(=O)NC(=S)NC1=O,10.1,.,.,.,.,
CCC1(OC(=O)CN)C(=O)OCc2c1cc1n(c2=O)Cc2cc3ccccc3nc2-1 (stereo not given),0.5,57.1*,.,0.6,.,
S=C1NC2(CCCCC2)NC12CCCCC2,-3.7,10.8,.,9.1,.,
CC[C@H](C)/C=C(C)/C=C/C1=CC2=C(Cl)C(=O)[C@](C)(OC(C)=O)C(=O)C2=CO1,58.9*,.,.,.,.,HKDC1 act conf=35.9
O=C1CN(O)C(c2ccccc2)=c2cc(Cl)ccc2=N1,-6.3,11.3,.,.,.,
CC(=NNC(=S)N1CC2CCC(CC2)C1)c1nccs1,-43.2,.,.,.,.,HKDC1 act conf=-42.1*
Brc1ccc(C2N3CCCN23)cc1 (stereo not given),-79.3,0.8,-0.1,1.4,6.4,HKDC1 act conf=-22.5
COC(=O)C1=C(c2ccc(OC)c(OC)c2)C[C@@H]2CC[C@H]1N2C(=O)NCCc1ccccc1,-4.3,.,.,.,.,
CCOP(=O)(Cc1cc(C(=O)CC)c(C)o1)OCC,3.0,17.5,.,4.6,.,
Nc1c(C(=O)NCc2ccco2)c2nc3ccccc3nc2n1Cc1ccccc1,7.3,100.9*,4.6,3.4,31.5,
CCCCn1c(NS(=O)(=O)c2ccc(C)cc2)c(C(=O)OCC)c2nc3ccccc3nc21,11.8,99.0*,-15.0,0.2,31.6,
COC(=O)c1nc(-c2ccc3c(n2)C(=O)C(N)=C(OC)C3=O)c(N)c(-c2ccc(OC)c(OC)c2O)c1C,21.9,49.2,.,16.9*,.,p97 inh conf=33.6*
COc1cc(C(c2c(C)[nH]n(-c3ccccc3)c2=O)c2c(C)[nH]n(-c3ccccc3)c2=O)cc(OC)c1OC,0.7,.,16.9,20.3*,19.8,p97 inh conf=7.3
COC(=O)C1=C(c2ccc(S(C)(=O)=O)cc2)C[C@@H]2CC[C@H]1N2C(=O)NCC1CC1,-6.1,.,.,.,.,
COc1ccc(CCNC(=O)c2c(N)n(CCN3CCOCC3)c3nc4ccccc4nc23)cc1OC,10.3,1.5,2.0,-0.6,51.0*,
C=CCN1C(=O)NC(=O)/C(=C\c2ccc(-c3ccccc3[N+](=O)[O-])o2)C1=O,1.2,15.3,0.4,3.8,29.5,
O=C1NC(=S)N(c2ccccc2)C(=O)/C1=C/c1ccco1,67.6*,9.7,.,.,.,
CC(=O)c1c(C)n(Cc2ccccc2)c2ccc(O)cc12,8.7,-13.7,.,1.2,.,
CC(C)OC(=O)c1c(N)n(CC2CCCO2)c2nc3ccccc3nc12 (stereo not given),1.1,41.8,-20.4,26.5*,15.0,p97 inh conf=0.2
